Screens deposited in PubChem by several laboratories.
FLuc act counter – firefly luciferase counter-screen for stimulation assays. AID 1027. P08659. ATPlite luciferase biochemical, luminescence, 10 min; 0 = ATP-free wells, 1 = DMSO control. activation factor at 10 µM. 200,000 tested, under 10 active;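 active = luciferase activation factor, scaled between plate controls, of at least 2 with compound at 10 µM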
Target sequence (P08659 whole entry, looked up): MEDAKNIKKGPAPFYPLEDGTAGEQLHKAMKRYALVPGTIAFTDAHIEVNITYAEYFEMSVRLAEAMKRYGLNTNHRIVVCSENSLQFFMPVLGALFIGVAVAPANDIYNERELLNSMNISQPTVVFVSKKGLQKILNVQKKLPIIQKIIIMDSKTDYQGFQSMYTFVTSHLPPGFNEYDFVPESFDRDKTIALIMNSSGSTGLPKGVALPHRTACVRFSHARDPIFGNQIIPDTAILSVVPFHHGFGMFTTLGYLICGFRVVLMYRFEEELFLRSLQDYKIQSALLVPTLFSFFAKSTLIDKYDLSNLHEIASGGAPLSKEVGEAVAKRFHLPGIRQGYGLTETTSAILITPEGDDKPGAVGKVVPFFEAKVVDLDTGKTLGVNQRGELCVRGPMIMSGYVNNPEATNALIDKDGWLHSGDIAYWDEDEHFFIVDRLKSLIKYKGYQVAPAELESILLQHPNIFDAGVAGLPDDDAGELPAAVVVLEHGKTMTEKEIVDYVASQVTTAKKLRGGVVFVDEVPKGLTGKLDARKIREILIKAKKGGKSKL
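Material: Luciferase/luciferin reagent mix | Doses: Test compounds dosed from 2 mM stocks in 100% DMSO | Timing: 10 min incubation after luciferase reagent addition, room temperature | Measured by: Luminescence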
C8 TRAIL sens – sensitizes caspase-8 expressing cells to TRAIL. NB7+C8 cells + TRAIL, ATPlite viability luminescence. inhibition (viability loss, TRAIL sensitization), % at 10 µM. 1% of 360,000 active. AID 624354;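 active = compounds causing at least 50% loss of cell viability in the single-dose screen, relative to plate controls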
HSP90 inh – blocks HSP90-mediated luciferase refolding in reticulocyte lysate | inhibition, % at 5.6 µM | Rabbit reticulocyte lysate, luciferase refolding luminescence, 3 h | 0.91% of 290,000 active | AID 1789;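 active = inhibition above the screen-wide mean plus 3 SD, computed separately per campaign, cut at about 16% in these data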;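 note: 0% = DMSO wells and 100% = 60 µM geldanamycin wells; inhibitors lower the luminescence because luciferase stays unfolded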
PPC-1+TRAIL kill – kills PPC-1 cancer cells in the presence of TRAIL; 0.41% of 220,000 active; PPC-1 cells + TRAIL, ATPLite viability luminescence; cell killing (% activity), % at 4 µM or 5 µM; AID 1443;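 active = cell killing above 50% in the first pass at 4 µM, then a duplicate retest at 5 µM averaging 50% or more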;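 note: plate controls were cells with TRAIL plus DMSO for no effect and medium-only wells lacking cells for full effect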
FLuc inh counter – inhibits firefly luciferase, flagging false hits in luciferase inhibition screens | P08659 | ATPLite firefly luciferase biochemical luminescence, 10 min | inhibition, % at 10 µM | 1.5% of 200,000 active | AID 1006;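 active = inhibition above about 50% when tested at 10 µM, limit read from the data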
HSP90 inh confirm – confirmation of HSP90 inhibitors; shares compounds with HSP90 inh; rabbit reticulocyte lysate, luciferase refolding luminescence, 3 h; inhibition, % at 5.9 µM; 64% of 2,300 active; in the data active = inhibition above about 18%;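 note: 0% = vehicle wells and 100% = reference inhibitor wells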
FLuc counter – blocks native firefly luciferase in HSP90 counter-screen; shares compounds with HSP90 inh; purified native firefly luciferase, luminescence; inhibition, % at 5.9 µM; 48% of 2,300 active; AID 1847;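 active = inhibition above the mean inhibition of all tested sample wells plus 3 SD, cut at about 10% in these data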;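 note: 0% = DMSO with luciferase and 100% = wells lacking luciferase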
Numbers without * were called inactive; . = not tested or not shown. Compounds with a hit are over-represented: about 2% of the library has one in this group of screens.

SMILES	FLuc act counter	C8 TRAIL sens	HSP90 inh	PPC-1+TRAIL kill	FLuc inh counter	HSP90 inh confirm	FLuc counter
O=C(COC(=O)CCSc1ccc(Cl)cc1)NCc1ccco1	1	5	-2	13	-2	.	.
Cc1ccc(/C=C/C(=O)Nc2ccncc2)o1	0.9	10	-1	0	12	.	.
O=C(O)c1ccc(COc2ccc3c(c2)CCC3)cc1	.	-1	49*	7	.	63*	17*
CC1C(=O)Nc2ccccc2N1C(=O)c1ccc(O)cc1 (centres undefined)	.	-2	-3	.	.	.	.
Nc1ccc(-c2cnc(-c3ccc(N)cc3)nc2)cc1	0.3	73*	21*	-10	74*	26*	19*
N=c1sccn1CC(=O)Nc1ccc([N+](=O)[O-])cc1Cl	.	-9	21*	15	.	4	4
COc1ccccc1Cc1c(-c2cccc(Cl)c2)nc2ccc(Cl)cn12	.	-19	.	.	.	.	.
CCCCNC(=S)N1CCN(CC)CC1	1	23	53*	15	0	0	-3
COc1cccc(N=Nc2c(N)[nH]n3c(=O)cc(-c4ccccc4)nc23)c1	0.9	23	1	21	7	.	.
O=S(N1CCCCC1)C12CC3CC(CC(C3)C1)C2 (centres undefined)	0.9	-4	40*	-8	5	-3	-6
O=C(CN1C(=O)c2ccccc2S1(=O)=O)NCCc1ccc(F)cc1	.	-2	.	.	.	.	.
Cc1ncc(C[n+]2csc(CCOC(=O)C34CC5CC(CC(C5)C3)C4)c2C)c(N)n1	1.1	1	50*	.	-7	1	-4
COc1ccc(NC(=O)c2noc3c2CCC3)cc1	0.6	30	27*	-6	38	20*	31*
Cc1c(-c2nc(-c3ccc(C(C)(C)C)cc3)no2)n(C)oc1=O	.	13	70*	-18	.	91*	-24
COC(=O)/C(=N/Nc1ccccc1OC)N1CCCc2ccccc21	.	9	1	22	.	.	.
Cc1c(Cl)cccc1NC(=O)CCCn1cnc([N+](=O)[O-])n1	1.1	0	18*	-2	-6	2	-4
CCN(CC)CCOC(=O)/C=C/c1ccccc1	.	1	1	16	.	.	.
CCO[C@@H]1OC(C(=O)N2CCN(Cc3ccc4c(c3)OCO4)CC2)=C[C@H](c2ccc(C(F)(F)F)cc2)[C@H]1CCCO	1.1	1	24*	-10	-6	4	-2
Cc1ccc(C)c(-c2nnc(NC(=O)c3ccco3)o2)c1	.	25	.	.	.	.	.
O=C(O)c1ccc(N=Nc2c(O)ccc3ncccc23)cc1	.	-1	54*	.	.	54*	20*
Cc1cc(C2=NNC(=NC3CC3)SC2)c(C)n1-c1ccccc1F	0	95*	36*	64*	96*	85*	76*
Cc1ccnc(NC(=O)Nc2cccc(F)c2)n1	0.9	1	-1	3	7	.	.
CN1CCN(c2ccc(NC(=O)c3ccco3)cc2Cl)CC1	.	30	10	.	.	.	.
CCOC(=O)c1oc2ccc(S(=O)(=O)N3CCC(C)CC3)cc2c1C	1.1	-4	21*	16	-6	-2	-9
Cc1nc(-c2noc(-c3cccc(Cl)c3)n2)c(C(F)(F)F)o1	.	1	21*	10	.	1	-10
SMILES	FLuc act counter	C8 TRAIL sens	HSP90 inh	PPC-1+TRAIL kill	FLuc inh counter	HSP90 inh confirm	FLuc counter
O=C(NCCc1ccccc1)c1ccc2c(c1)OCCCO2	.	92*	95*	.	.	95*	90*
Oc1ccccc1CNc1ccc2c(c1)OCCO2	0.8	-2	-1	27	18	.	.
COc1cc(/C=N/Nc2nc3ccccc3s2)cc([N+](=O)[O-])c1O	.	-12	29*	5	.	-11	-30
CCn1c(=O)cc(OCC(=O)NCCc2ccc(OC)c(OC)c2)c2ccccc21	1	-4	48*	24	-2	-4	-16
Cn1c(=O)oc2cc(S(=O)(=O)N3CCC(C(=O)NCc4ccccc4Cl)CC3)ccc21	.	-14	-3	.	.	.	.
O=C(O)c1ccc(N/N=C/c2cn(Cc3ccc(F)cc3)c3ccccc23)cc1	.	-7	40*	4	.	39*	25*
O=[N+]([O-])/C(=C\Nc1ccccc1)S(=O)(=O)c1ccccc1	1	-6	18*	11	-1	3	-3
CCCC1NC(=O)c2cc3ccccc3cc2-n2c1nc1ccc(F)cc1c2=O (centres undefined)	.	13	.	.	.	.	.
COc1cc(OC)cc(C(=O)O/N=C(\N)c2ccncc2)c1	1	-9	0	9	4	.	.
COc1ccc([C@H]2N[C@]3(CCCN(Cc4ccco4)C3=O)[C@H]3C(=O)N(Cc4ccccc4)C(=O)[C@@H]23)cc1	.	7	.	.	.	.	.
C/C(=N\Nc1ccc(Cl)c(C(=O)O)c1)c1cccc([N+](=O)[O-])c1	.	-5	18*	26	.	2	-14
COc1ccc(CCNC(=O)c2nnn(-c3ccc4c(c3)OCCO4)c2N)cc1OC	1	11	29*	-6	2	64*	66*
Cc1sc2nc(C(C)Sc3n[nH]c(N)n3)[nH]c(=O)c2c1C (centres undefined)	1	.	-1	11	-3	.	.
CC(=O)Nc1ccc(NC(=O)c2nc(S(=O)(=O)Cc3ccccc3)ncc2Cl)cc1	.	16	0	.	.	.	.
CC1O[C@@H](O[C@H](C)CC[C@@H](C)O[C@H]2OC(C)[C@@H](O)C[C@H]2O)C(O)C[C@H]1O (some centres undefined)	.	-8	.	.	.	.	.
CC(C)C[C@H]1CN([C@@H](CC(C)C)CN2CCC[C@@H]2CN2C(=S)NC[C@@H]2Cc2ccc(O)cc2)C(=S)N1CC1CCCCC1	.	-10	.	.	.	.	.
Cc1cccc(OCCC(=O)Nc2ccc(Cl)cc2F)c1	.	8	2	.	.	.	.
CC(=O)Nc1ccc(NS(=O)(=O)c2c(Cl)cccc2Cl)cc1	.	-10	-1	20	.	.	.
CCOC(=O)C1(C)CCN1C(=O)c1csnn1 (centres undefined)	.	-4	.	.	.	.	.
CCN=c1scc(-c2ccc(F)cc2)n1/N=C/c1ccccn1	0.8	16	-5	28	17	.	.
Cc1c(CC(=O)N[C@H](C(=O)O)C(C)C)c(=O)oc2cc3c(cc12)CCC(C)(C)O3	.	10	27*	.	.	35*	14*
COc1ccc(-c2csc(-c3ccc(C(=O)O)cc3)n2)cc1	1	-1	19*	13	4	39*	0
C(=N/Nc1nc(-c2ccccc2)cc(-c2ccccc2)n1)/c1cccnc1	0.5	11	1	29	46	.	.
O=C(CSc1ccc(F)cc1)NC(=O)c1ccccc1	.	-5	.	.	.	.	.
CC(=O)NC(CSC(CC(=O)c1ccco1)c1ccc(C)cc1)C(=O)O (centres undefined)	0.6	1	-2	12	45	.	.
